Reference: publication PMC4973392 (Angewandte Chemie (International ed. in English), 2016)

What was measured:
Ubc9 [1] = target: T1, Ubc9 (Homo sapiens, UniProt P63279); assay type: biochemical; conditions: SUMO-1 conjugation to peptide substrate
Ubc9 [2] = target: T1, Ubc9; experiment: 1H-15N HSQC NMR chemical shift perturbation; assay type: binding
Outline: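 1H-15N HSQC spectra recorded with 200 μM Ubc9 in a solution saturated with the test compound. Chemical shifts of selected residues were compared between apo and compound-bound protein.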

E1-SUMO thioester = target: T2, E1-SUMO thioester (Homo sapiens, UniProt Q9UBE0+Q9UBT2); experiment: E1-SUMO thioester formation with fluorescently labeled SUMO-1; assay type: biochemical; conditions: at relevant concentrations
T2 sequence (Q9UBE0 1-346): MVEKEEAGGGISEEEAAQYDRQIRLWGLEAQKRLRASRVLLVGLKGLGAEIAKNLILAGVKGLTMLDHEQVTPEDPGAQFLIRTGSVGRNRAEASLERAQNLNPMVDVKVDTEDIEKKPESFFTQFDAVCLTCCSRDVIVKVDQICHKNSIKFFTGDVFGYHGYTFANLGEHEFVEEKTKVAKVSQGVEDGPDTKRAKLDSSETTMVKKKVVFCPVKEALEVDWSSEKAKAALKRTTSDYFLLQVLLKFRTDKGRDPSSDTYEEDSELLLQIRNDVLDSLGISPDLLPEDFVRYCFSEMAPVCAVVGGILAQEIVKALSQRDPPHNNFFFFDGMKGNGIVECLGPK
T2 sequence (Q9UBT2 1-640): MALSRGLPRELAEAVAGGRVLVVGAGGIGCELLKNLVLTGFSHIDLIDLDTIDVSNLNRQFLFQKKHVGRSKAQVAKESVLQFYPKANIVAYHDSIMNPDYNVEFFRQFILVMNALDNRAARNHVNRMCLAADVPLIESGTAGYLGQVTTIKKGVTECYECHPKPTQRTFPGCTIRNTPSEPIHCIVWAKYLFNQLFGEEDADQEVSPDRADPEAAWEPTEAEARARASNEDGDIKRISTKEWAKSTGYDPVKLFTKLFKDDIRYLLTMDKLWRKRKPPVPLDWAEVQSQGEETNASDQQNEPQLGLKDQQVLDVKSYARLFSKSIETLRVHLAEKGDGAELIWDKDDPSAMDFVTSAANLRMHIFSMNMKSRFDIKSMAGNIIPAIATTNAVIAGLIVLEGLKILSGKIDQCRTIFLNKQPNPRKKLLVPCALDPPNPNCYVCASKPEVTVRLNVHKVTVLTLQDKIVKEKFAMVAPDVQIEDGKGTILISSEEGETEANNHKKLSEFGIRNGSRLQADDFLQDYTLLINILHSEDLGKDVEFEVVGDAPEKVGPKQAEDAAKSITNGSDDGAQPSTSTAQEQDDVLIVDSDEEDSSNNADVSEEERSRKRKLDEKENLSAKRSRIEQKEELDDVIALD
Outline: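 E1–SUMO thioester formation was followed using fluorescently labeled SUMO-1 in the presence of the test compound. The negative-control lane omitted E1.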

E2-SUMO thioester = E2-SUMO thioester (Homo sapiens, UniProt P63279); experiment: E2-SUMO thioester formation with fluorescently labeled SUMO-1; assay type: biochemical; conditions: at concentrations that correlated well with the IC50
RanGAP1 sumoylation = experiment: conjugation of SUMO to recombinant protein fragment of RanGAP1; assay type: biochemical
IκBα sumoylation = experiment: conjugation of SUMO to full-length recombinant IκBα; assay type: biochemical
Ubc9-K59A mutant = Ubc9-K59A mutant (Homo sapiens, UniProt P63279, K59A); experiment: sumoylation of fluorescent substrate peptide with Ubc9-K59A mutant; assay type: biochemical; conditions: at any concentration
Ubc9-E42A mutant = Ubc9-E42A mutant (Homo sapiens, UniProt P63279, E42A); experiment: sumoylation of fluorescent substrate peptide with Ubc9-E42A mutant; assay type: biochemical; conditions: at any concentration
Chain of Ubc9-E42A mutant (P63279 whole entry E42A): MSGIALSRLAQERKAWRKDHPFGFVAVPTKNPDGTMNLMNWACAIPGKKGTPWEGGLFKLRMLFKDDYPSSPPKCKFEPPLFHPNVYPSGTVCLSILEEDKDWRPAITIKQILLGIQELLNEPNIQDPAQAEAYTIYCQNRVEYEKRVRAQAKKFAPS

T1 sequence (P63279 whole entry): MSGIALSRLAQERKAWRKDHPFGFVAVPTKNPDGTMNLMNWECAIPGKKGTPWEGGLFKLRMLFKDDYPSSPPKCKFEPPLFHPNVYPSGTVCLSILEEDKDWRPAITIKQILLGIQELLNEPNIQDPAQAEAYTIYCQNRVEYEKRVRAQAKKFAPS
Chain of E2-SUMO thioester (P63279 whole entry, the tested form may be a part): as the sequence (P63279 whole entry) above
Chain of Ubc9-K59A mutant (P63279 whole entry K59A): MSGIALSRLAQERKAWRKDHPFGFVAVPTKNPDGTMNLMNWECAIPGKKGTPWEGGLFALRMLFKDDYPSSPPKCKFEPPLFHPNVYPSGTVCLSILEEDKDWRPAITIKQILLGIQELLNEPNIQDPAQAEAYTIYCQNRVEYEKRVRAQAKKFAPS

Oc1ccccc1-c1ccccc1O [compound 1, 2,2′-bisphenol]
IC50 (Ubc9 [1]): 5.8 ± 0.1 mM
binding to Ubc9 in solution (chemical shift perturbations) (Ubc9 [2]): specific binding
effect on formation of the E1-SUMO thioester (E1-SUMO thioester): no effect
effect on formation of the E2-SUMO thioester (E2-SUMO thioester): inhibited
effect on conjugation of SUMO to RanGAP1 fragment (RanGAP1 sumoylation): inhibited
effect on conjugation of SUMO to IκBα (IκBα sumoylation): inhibited
inhibition of Ubc9 K59A mutant (Ubc9-K59A mutant): neither mutant was inhibited
inhibition of Ubc9 E42A mutant (Ubc9-E42A mutant): neither mutant was inhibited
